Measured values taken from ChEMBL document CHEMBL4689842, “EUbOPEN Chemogenomics Library wave 1” (2021).

System: Fibroblast
Assay: Multiplex assay against human fibroblast
Format: toxicity, cell-based
How it was run: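 Phenotypes for tubulin, mitochondrial mass and membrane permeability are expressed as per cents of healthy-nucleus cells. Cells were stained live at seeding with Hoechst33342, BioTracker Green Microtubule Cytoskeleton Dye, MitoTracker Red and Annexin V Alexa Fluor 680, then imaged after compound addition on a CQ1 microscope at 37°C and 5% CO2. Machine-learning gating in CellPathfinder separated Hoechst high-intensity objects from normal cells, divided normal cells by nuclear state (healthy, pyknosed, fragmented) and divided pyknosed cells into mitotic or apoptotic.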

[1] = 12 h, 1 µM, compound concentration 1 uM, replicate 1
[2] = 12 h, 1 µM, compound concentration 1 uM, replicate 2
[3] = 12 h, 10 µM, compound concentration 10 uM, replicate 1
[4] = 12 h, 10 µM, compound concentration 10 uM, replicate 2
[5] = 24 h, 1 µM, compound concentration 1 uM, replicate 1
[6] = 24 h, 1 µM, compound concentration 1 uM, replicate 2
[7] = 24 h, 10 µM, compound concentration 10 uM, replicate 1
[8] = 24 h, 10 µM, compound concentration 10 uM, replicate 2
[9] = 48 h, 1 µM, compound concentration 1 uM, replicate 1
[10] = 48 h, 1 µM, compound concentration 1 uM, replicate 2
[11] = 48 h, 10 µM, compound concentration 10 uM, replicate 1
[12] = 48 h, 10 µM, compound concentration 10 uM, replicate 2

For `Cc1cccc(CN2CCN(C(c3ccccc3)c3ccc(Cl)cc3)CC2)c1.Cl.Cl` (stereo not given), the “Population Apoptotic (%)” value [1] was 64%, the “Population Fragmented Nuclei (%)” value [1] was 22% and the “Population Healthy Nuclei (%)” value [1] was 48%. The “Population Hoechst High Intensity Objects (%)” value [1] was 22%, the “Population Membrane Permeable-Phenotype (%)” value [1] was 34% and the “Population Mitochondria Different-Phenotype (%)” value [1] was 8%. The “Population Mitotic Cells (%)” value [1] was 35%, the “Population Normal (%)” value [1] was 77% and the “Population Pyknosed Nuclei (%)” value [1] was 29%. The “Population Tubulin-Different-Phenotype (%)” value [1] was 44%, the “Total Cell Count” value [1] was 134 and the “Population Apoptotic (%)” value [2] was 0%. For the same compound, the “Population Fragmented Nuclei (%)” value [2] was 16%, the “Population Healthy Nuclei (%)” value [2] was 79% and the “Population Hoechst High Intensity Objects (%)” value [2] was 8%. The “Population Membrane Permeable-Phenotype (%)” value [2] was 4%, the “Population Mitochondria Different-Phenotype (%)” value [2] was 26% and the “Population Mitotic Cells (%)” value [2] was 100%. For the same compound, the “Population Normal (%)” value [2] was 91%, the “Population Pyknosed Nuclei (%)” value [2] was 3% and the “Population Tubulin-Different-Phenotype (%)” value [2] was 23%. The “Total Cell Count” value [2] was 48, the “Population Apoptotic (%)” value [3] was 61% and the “Population Fragmented Nuclei (%)” value [3] was 26%. The “Population Healthy Nuclei (%)” value [3] was 38%, the “Population Hoechst High Intensity Objects (%)” value [3] was 11% and the “Population Membrane Permeable-Phenotype (%)” value [3] was 15%. For the same compound, the “Population Mitochondria Different-Phenotype (%)” value [3] was 45%, the “Population Mitotic Cells (%)” value [3] was 38% and the “Population Normal (%)” value [3] was 88%. The “Population Pyknosed Nuclei (%)” value [3] was 34%, the “Population Tubulin-Different-Phenotype (%)” value [3] was 90% and the “Total Cell Count” value [3] was 127. The “Population Apoptotic (%)” value [4] was 50%, the “Population Fragmented Nuclei (%)” value [4] was 14% and the “Population Healthy Nuclei (%)” value [4] was 72%. For the same compound, the “Population Hoechst High Intensity Objects (%)” value [4] was 6%, the “Population Membrane Permeable-Phenotype (%)” value [4] was 6% and the “Population Mitochondria Different-Phenotype (%)” value [4] was 61%. The “Population Mitotic Cells (%)” value [4] was 50%, the “Population Normal (%)” value [4] was 93% and the “Population Pyknosed Nuclei (%)” value [4] was 13%. For the same compound, the “Population Tubulin-Different-Phenotype (%)” value [4] was 47%, the “Total Cell Count” value [4] was 58 and the “Population Apoptotic (%)” value [5] was 75%. For the same compound, the “Population Fragmented Nuclei (%)” value [5] was 21%, the “Population Healthy Nuclei (%)” value [5] was 56% and the “Population Hoechst High Intensity Objects (%)” value [5] was 26%. For the same compound, the “Population Membrane Permeable-Phenotype (%)” value [5] was 34%, the “Population Mitochondria Different-Phenotype (%)” value [5] was 5% and the “Population Mitotic Cells (%)” value [5] was 25%. The “Population Normal (%)” value [5] was 73%, the “Population Pyknosed Nuclei (%)” value [5] was 21% and the “Population Tubulin-Different-Phenotype (%)” value [5] was 40%. The “Total Cell Count” value [5] was 125, the “Population Apoptotic (%)” value [6] was 80% and the “Population Fragmented Nuclei (%)” value [6] was 18%. For the same compound, the “Population Healthy Nuclei (%)” value [6] was 73%, the “Population Hoechst High Intensity Objects (%)” value [6] was 10% and the “Population Membrane Permeable-Phenotype (%)” value [6] was 11%. The “Population Mitochondria Different-Phenotype (%)” value [6] was 13%, the “Population Mitotic Cells (%)” value [6] was 20% and the “Population Normal (%)” value [6] was 89%. For the same compound, the “Population Pyknosed Nuclei (%)” value [6] was 8%, the “Population Tubulin-Different-Phenotype (%)” value [6] was 22% and the “Total Cell Count” value [6] was 47. The “Population Apoptotic (%)” value [7] was 66%, the “Population Fragmented Nuclei (%)” value [7] was 29% and the “Population Healthy Nuclei (%)” value [7] was 44%. The “Population Hoechst High Intensity Objects (%)” value [7] was 14%, the “Population Membrane Permeable-Phenotype (%)” value [7] was 16% and the “Population Mitochondria Different-Phenotype (%)” value [7] was 40%. For the same compound, the “Population Mitotic Cells (%)” value [7] was 33%, the “Population Normal (%)” value [7] was 85% and the “Population Pyknosed Nuclei (%)” value [7] was 26%. For the same compound, the “Population Tubulin-Different-Phenotype (%)” value [7] was 86%, the “Total Cell Count” value [7] was 132 and the “Population Apoptotic (%)” value [8] was 11%. The “Population Fragmented Nuclei (%)” value [8] was 10%, the “Population Healthy Nuclei (%)” value [8] was 77% and the “Population Hoechst High Intensity Objects (%)” value [8] was 5%. For the same compound, the “Population Membrane Permeable-Phenotype (%)” value [8] was 5%, the “Population Mitochondria Different-Phenotype (%)” value [8] was 63% and the “Population Mitotic Cells (%)” value [8] was 88%. The “Population Normal (%)” value [8] was 94%, the “Population Pyknosed Nuclei (%)” value [8] was 12% and the “Population Tubulin-Different-Phenotype (%)” value [8] was 45%. The “Total Cell Count” value [8] was 67, the “Population Apoptotic (%)” value [9] was 66% and the “Population Fragmented Nuclei (%)” value [9] was 30%. The “Population Healthy Nuclei (%)” value [9] was 58%, the “Population Hoechst High Intensity Objects (%)” value [9] was 18% and the “Population Membrane Permeable-Phenotype (%)” value [9] was 20%. For the same compound, the “Population Mitochondria Different-Phenotype (%)” value [9] was 3%, the “Population Mitotic Cells (%)” value [9] was 33% and the “Population Normal (%)” value [9] was 81%. For the same compound, the “Population Pyknosed Nuclei (%)” value [9] was 10%, the “Population Tubulin-Different-Phenotype (%)” value [9] was 30% and the “Total Cell Count” value [9] was 136. The “Population Apoptotic (%)” value [10] was 87%, the “Population Fragmented Nuclei (%)” value [10] was 24% and the “Population Healthy Nuclei (%)” value [10] was 68%. The “Population Hoechst High Intensity Objects (%)” value [10] was 9%, the “Population Membrane Permeable-Phenotype (%)” value [10] was 6% and the “Population Mitochondria Different-Phenotype (%)” value [10] was 7%. The “Population Mitotic Cells (%)” value [10] was 12%, the “Population Normal (%)” value [10] was 90% and the “Population Pyknosed Nuclei (%)” value [10] was 7%. For the same compound, the “Population Tubulin-Different-Phenotype (%)” value [10] was 44%, the “Total Cell Count” value [10] was 124 and the “Population Apoptotic (%)” value [11] was 57%. The “Population Fragmented Nuclei (%)” value [11] was 39%, the “Population Healthy Nuclei (%)” value [11] was 54% and the “Population Hoechst High Intensity Objects (%)” value [11] was 12%. For the same compound, the “Population Membrane Permeable-Phenotype (%)” value [11] was 16%, the “Population Mitochondria Different-Phenotype (%)” value [11] was 25% and the “Population Mitotic Cells (%)” value [11] was 42%. For the same compound, the “Population Normal (%)” value [11] was 87%, the “Population Pyknosed Nuclei (%)” value [11] was 6% and the “Population Tubulin-Different-Phenotype (%)” value [11] was 79%. The “Total Cell Count” value [11] was 124, the “Population Apoptotic (%)” value [12] was 50% and the “Population Fragmented Nuclei (%)” value [12] was 42%. For the same compound, the “Population Healthy Nuclei (%)” value [12] was 52%, the “Population Membrane Permeable-Phenotype (%)” value [12] was 9% and the “Population Mitochondria Different-Phenotype (%)” value [12] was 34%. For the same compound, the “Population Mitotic Cells (%)” value [12] was 50%, the “Population Pyknosed Nuclei (%)” value [12] was 5% and the “Population Tubulin-Different-Phenotype (%)” value [12] was 88%. For the same compound, the “Total Cell Count” value [12] was 133.
